Results published in ChEMBL document CHEMBL1131043, “Nucleosides and nucleotides. 175. Structural requirements of the sugar moiety for the antitumor activities of new nucleoside antimetabolites, 1-(3-C-ethynyl-beta-D-ribo-pentofuranosyl)cytosine and -uracil1” (J Med Chem, 1998).

Legend:
KB [1] = experiment: Concentration required to inhibit 50% of human epidermoid KB cell growth was measured(in vitro) using MTT assay.; format: functional, cell-based
How it was run: (§1)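 Cells seeded at 2 × 10³/well, cultured with or without test nucleoside for 72 h, then 4 h further with MTT. Formazan dissolved in DMSO, OD read at 540 nm. % inhibition = [1 − OD sample/OD control] × 100; IC50 taken as concentration giving 50% growth inhibition. S-180 cytotoxicity run by the same method.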

Sarcoma-180 [2] = experiment: Phosphorylation by uridine/cytidine kinase(UCK) from mouse sarcoma -180 ascites cells was measured.; format: functional
How it was run: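 UCK partially purified from mouse Sarcoma-180 ascites cells (ammonium sulfate 30–50%, Sephacryl S-200, hydroxyapatite, DEAE-Sepharose). Reaction: 50 mM Tris-HCl pH 8.0, 10 mM ATP, 10 mM NaF, 5 mM MgCl2, 1 mg/mL BSA, 0.6 mM nucleoside, 37 °C, 15 min (Cyd, Urd) or 60 min (others), stopped by boiling. Tritiated nucleosides: 5'-monophosphate on PEI-cellulose TLC counted; unlabeled: substrate consumption by C18 HPLC at 270 nm. Duplicate means.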

L1210 = experiment: Concentration required to inhibit 50% of murine leukemia L1210 cell growth was measured(in vitro) using MTT assay.; format: functional, cell-based, Mus musculus; how it was run: as §1
Sarcoma-180 [3] = experiment: Cytotoxicity against sarcoma -180 cells was measured by […].; format: functional, cell-based; conditions: Mus musculus; how it was run: as §1
KB [4] = experiment: The concentration required to inhibit 50% of human epidermoid KB cell growth was measured(in vitro) using MTT assay.; format: functional, cell-based; how it was run: as §1

Row | Structure (SMILES) | IC50 (KB [1]; Homo sapiens, KB) [µM] | Phosphorylating activity (Sarcoma-180 [2]) [pmol/min/assay] | IC50 (L1210; Mus musculus, L1210) [µM] | IC50 (Sarcoma-180 [3]) [µM] | IC50 (KB [1]; kb) [µM] | IC50 (L1210; l1210) [µM] | IC50 (KB [4]) [µM]
1 | C=C[C@@]1(O)[C@@H](CO)O[C@@H](n2ccc(=O)[nH]c2=O)[C@@H]1O | 51.8 | 9.3 | 148 | > 30 |  |  | 
2 | CC#C[C@@]1(O)[C@@H](CO)O[C@@H](n2ccc(N)nc2=O)[C@@H]1O | 14.6 | 160 | 24.5 | 13.9 |  |  | 
3 | CCC[C@@]1(O)[C@@H](CO)O[C@@H](n2ccc(=O)[nH]c2=O)[C@@H]1O | > 350 |  | > 350 |  |  |  | 
4 | CCC#C[C@@]1(O)[C@@H](CO)O[C@@H](n2ccc(=O)[nH]c2=O)[C@@H]1O | 226 |  | 338 |  |  |  | 
5 | CCC#C[C@@]1(O)[C@@H](CO)O[C@@H](n2ccc(N)nc2=O)[C@@H]1O | 108 | 0 | 129 | > 30 |  |  | 
6 | C#C[C@@H]1[C@@H](O)[C@H](n2ccc(N)nc2=O)O[C@@H]1CO | > 350 | 6.9 | > 350 | > 30 |  |  | 
7 | C#C[C@]1(O)[C@@H](CO)O[C@@H](n2ccc(=O)[nH]c2=O)[C@@H]1O |  | 141 |  | 0.013 | > 350 | > 350 | 
8 | C#C[C@]1(O)[C@@H](CO)O[C@@H](n2ccc(N)nc2=O)[C@@H]1O |  |  |  |  | > 350 | > 350 | 
9 | O=c1ccn([C@@H]2O[C@H](CO)[C@](O)(C3CC3)[C@H]2O)c(=O)[nH]1 | > 350 |  | > 350 |  |  |  | 
10 | C#CC[C@@]1(O)[C@@H](CO)O[C@@H](n2ccc(=O)[nH]c2=O)[C@@H]1O |  |  | > 350 |  |  |  | > 350
11 | C#C[C@H]1[C@@H](O)[C@H](n2ccc(=O)[nH]c2=O)O[C@@H]1CO | > 350 |  | > 350 |  |  |  | 
12 | C#C[C@@H]1[C@@H](O)[C@H](n2ccc(=O)[nH]c2=O)O[C@@H]1CO | > 350 |  | > 350 |  |  |  | 
13 | C#CC[C@]1(O)[C@@H](CO)O[C@@H](n2ccc(N)nc2=O)[C@@H]1O | > 350 |  | > 350 |  |  |  | 
14 | CC#C[C@@]1(O)[C@@H](CO)O[C@@H](n2ccc(=O)[nH]c2=O)[C@@H]1O | 70.8 |  | 354 |  |  |  | 
15 | C=C[C@@]1(O)[C@@H](CO)O[C@@H](n2ccc(N)nc2=O)[C@@H]1O | 74.3 | 0 | 60.8 | > 30 |  |  | 
16 | C#C[C@]1(O)[C@H](O)[C@@H](CO)O[C@H]1n1ccc(N)nc1=O | > 350 |  | > 350 |  |  |  | 
17 | CC[C@@]1(O)[C@@H](CO)O[C@@H](n2ccc(N)nc2=O)[C@@H]1O | 258 | 0 | 269 | > 30 |  |  | 
18 | C#CC[C@@]1(O)[C@@H](CO)O[C@@H](n2ccc(N)nc2=O)[C@@H]1O | > 350 |  | > 350 |  |  |  | 
19 | C#CC[C@]1(O)[C@@H](CO)O[C@@H](n2ccc(=O)[nH]c2=O)[C@@H]1O | > 350 |  | > 350 |  |  |  | 
20 | Nc1ccn([C@@H]2O[C@H](CO)[C@](O)(C3CC3)[C@H]2O)c(=O)n1 | > 350 |  | > 350 |  |  |  | 
21 | C#C[C@@]1(O)[C@H](O)[C@@H](CO)O[C@H]1n1ccc(N)nc1=O [2'-ETHYNYL-D-CYTIDINE] | > 350 |  | > 350 |  |  |  | 
22 | Nc1ccn([C@@H]2O[C@H](CO)[C@@H](O)[C@H]2O)c(=O)n1 [CYTIDINE] |  | 812 |  |  |  |  | 
23 | O=c1ccn([C@@H]2O[C@H](CO)[C@@H](O)[C@H]2O)c(=O)[nH]1 [URIDINE] |  | 755 |  |  |  |  | 
